Reference: paper PMC8148075 (Acta Pharmaceutica Sinica. B, 2020)
Peptide text beside a SMILES is read from it. * marks the point of attachment. Cbz = O=C(OCc1ccccc1)*; CH2F = FC*

What was measured:
[1] = test system: mRFP-GFP-LC3 puncta (autophagosomes, autolysosomes); assay: mRFP-GFP-LC3 adenovirus autophagy flux, confocal microscopy; format: cell-based, human; conditions: ECa109 and EC9706 cells, SFN 10 μmol/L or bafilomycin A1 100 nmol/L, 24 h, Fig. 3D
In short: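 ECa109 and EC9706 cells (3 × 10⁵/well) were infected with mRFP-GFP-LC3 adenovirus for 48 h, then replated on glass-bottom dishes at 1 × 10⁴ cells/well. Treated with 10 μmol/L test compound or 100 nmol/L bafilomycin A1 for 24 h, fixed in 4% paraformaldehyde for 20 min and imaged by confocal microscopy. Yellow (green+red) puncta were scored as autophagosomes and red as autolysosomes, n = 3.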

[2] = test system: cleaved-caspase 9, BAX, BCL-2; assay: Western blot of apoptotic markers in ESCC cells; format: cell-based, human; conditions: ECa109 and EC9706 cells, SFN 10 μmol/L, 0-24 h, Fig. 2B
In short: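 ECa109 and EC9706 cells were exposed to 10 μmol/L test compound for 0, 3, 6, 12 and 24 h. Equal protein (30 μg) was separated by SDS-PAGE and transferred to nitrocellulose. Membranes were blocked in 5% skimmed milk for 2 h at room temperature, given primary antibody overnight at 4 °C and secondary antibody for 2 h. Detection by ECL, bands quantified by densitometry, n = 3.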

EC9706 cells [3] = assay: CCK-8 cell proliferation assay, EC9706; format: cell-based, human; conditions: for IC50: Homo sapiens
In short: (§1)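 Cells were kept in RPMI-1640 with 10% FBS, penicillin and streptomycin at 37 °C and 5% CO2. They were seeded in 96-well plates and exposed to the test compound over graded concentrations (e.g., 0–80 μmol/L) for 24, 48 or 72 h, alone or with modulators. CCK-8 reagent was then added, and optical density was read after a further 4 h. n = 3.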

ECa109 cells [4] = assay: CCK-8 cell proliferation assay, ECa109; format: cell-based, human; conditions: for IC50: Homo sapiens
In short: as §1

NRF2, HO-1 = assay: Western blot of NRF2; format: cell-based, human; conditions: ECa109 and EC9706 cells
Het-1A cells = assay: CCK-8 cell proliferation assay, Het-1A; format: cell-based; conditions: Homo sapiens
[5] = Toxicity evaluation in xenograft mice; format: in vivo, athymic BALB/c male nude mice; conditions: for HCT / HGB / MCH / MCHC / MCV / MPV / PLT / RBC / RDW / WBC: blood of xenograft mice, end of treatment; for Toxicity to nude mice (overall): therapeutic doses: SFN 5 mg/kg, CQ 60 mg/kg i.p. every other day, two weeks
[6] = test system: LC3, P62, NRF2, HO-1, BCL-2, BAX, cleaved-caspase 9; assay: Western blot of tumor tissues from xenograft mice; format: in vivo, athymic BALB/c male nude mice; conditions: SFN 5 mg/kg, Fig. 7G
In short: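 Male athymic BALB/c nude mice, 4–6 weeks old, received 1 × 10⁷ ECa109 cells in 0.2 mL PBS s.c. in the right flank. […] Excised tumors were stored at −80 °C and immunoblotted (ECL detection), n = 3.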

ECa109 cells [7] = assay: Clonogenic assay, ECa109; format: cell-based, human
In short: (§2)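 Cells in RPMI-1640 with 10% FBS at 37 °C, 5% CO2, seeded at 1 × 10³ cells/well in 6-well plates. Exposed to test compound (0, 5, 10 μmol/L) and grown 7 days. Colonies rinsed with PBS three times, fixed in 4% paraformaldehyde for 20 min, stained with 1% crystal violet for 30 min, then counted. Three independent experiments.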

EC9706 cells [8] = assay: Clonogenic assay, EC9706; format: cell-based, human
In short: as §2

ECa109 xenografts = assay: ECa109 xenograft in nude mice, anti-tumor efficiency; format: in vivo, athymic BALB/c male nude mice; conditions: ECa109 xenograft tumors, Fig. 7D
In short: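 Male athymic BALB/c nude mice (4–6 weeks old, acclimatised 1 week) received 1 × 10^7 ECa109 cells in 0.2 mL PBS subcutaneously into the right flank. At 90–120 mm3, mice were randomised (n = 5): saline, test compound 5 mg/kg, autophagy inhibitor 60 mg/kg, or combination, i.p. every other day for two weeks. Paraffin sections of fixed tumours were TUNEL-stained; brown positive cells were counted per 1500 tumour cells.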

[9] = test system: LC3B-II, P62, ATG3, ATG5, ATG7; assay: Western blot of autophagy proteins in ESCC cells; format: cell-based, human; conditions: ECa109 and EC9706 cells
ECa109 cells [10] = assay: Annexin V-FITC/PI flow cytometry apoptosis assay, ECa109; format: cell-based, human; conditions: ECa109, CQ 20 μmol/L alone, 72 h, Fig. 5D
EC9706 cells [11] = assay: Annexin V-FITC/PI flow cytometry apoptosis assay, EC9706; format: cell-based, human; conditions: EC9706, CQ 20 μmol/L alone, 72 h, Fig. 5D
[12] = organ weight/body weight × 100, xenograft mice, SFN 5 mg/kg, CQ 60 mg/kg i.p.

With `CO/C1=C\C(C)=C\[C@@H](C)[C@@H](O)[C@@H](C)C/C(C)=C/C=C/[C@H](OC)[C@@H]([C@@H](C)[C@@H](O)[C@H](C)[C@@]2(O)C[C@@H](O)[C@H](C)[C@@H](C(C)C)O2)OC1=O` [bafilomycin A1, reference compound] the “Fluorescent puncta (yellow = autophagosomes, red = autolysosomes)” value [1] was “many yellow puncta”.

With `C[S+]([O-])CCCCN=C=S` (stereo not shown) [SFN, Sulforaphane] the “Level of cleaved-caspase 9” value [2] was “increased the levels of cleaved-caspase 9 in a time-dependent manner”, the IC50 (EC9706 cells [3]; EC9706, 24 h) was 75.3 ± 1.88 µM and the IC50 (EC9706 cells [3]; EC9706, 48 h) was 41 ± 1.7 µM. The IC50 (EC9706 cells [3]; EC9706, 72 h) was 17.5 ± 1.24 µM, the IC50 (ECa109 cells [4]; ECa-109, 24 h) was 47.4 ± 1.68 µM and the IC50 (ECa109 cells [4]; ECa-109, 48 h) was 20.8 ± 1.32 µM. The IC50 (ECa109 cells [4]; ECa-109, 72 h) was 15.2 ± 1.18 µM, the “Expression of NRF2 in nucleus” value (NRF2, HO-1; SFN 5 and 10 μmol/L, Fig. 4B) was “increased the expression of NRF2 in nucleus” and the IC50 (Het-1A cells; 48 h) was 34.1 ± 1.53 µM. For the same compound, the IC50 (Het-1A cells; 72 h) was 21.3 ± 1.33 µM, the HCT ([5]; SFN 5 mg/kg, CQ 60 mg/kg i.p.) was 42.62 ± 4.07% and the HGB ([5]; SFN 5 mg/kg, CQ 60 mg/kg i.p.) was 139.00 ± 13.78 g/L. The MCH ([5]; SFN 5 mg/kg, CQ 60 mg/kg i.p.) was 15.20 ± 0.65 pg, the MCHC ([5]; SFN 5 mg/kg, CQ 60 mg/kg i.p.) was 326.17 ± 3.82 g/L and the MCV ([5]; SFN 5 mg/kg, CQ 60 mg/kg i.p.) was 49.62 ± 0.55 fL. For the same compound, the MPV ([5]; SFN 5 mg/kg, CQ 60 mg/kg i.p.) was 6.62 ± 0.17 fL, the PLT ([5]; SFN 5 mg/kg, CQ 60 mg/kg i.p.) was 867.83 ± 134.68 × 10^9/L and the RBC ([5]; SFN 5 mg/kg, CQ 60 mg/kg i.p.) was 8.59 ± 0.83 × 10^12/L. For the same compound, the RDW ([5]; SFN 5 mg/kg, CQ 60 mg/kg i.p.) was 16.18 ± 0.08%, the WBC ([5]; SFN 5 mg/kg, CQ 60 mg/kg i.p.) was 4.18 ± 0.48 × 10^9/L and the “Relative organ weight, heart” value [5, 12] was 0.63 ± 0.13%. For the same compound, the “Relative organ weight, left kidney” value [5, 12] was 0.84 ± 0.19%, the “Relative organ weight, liver” value [5, 12] was 6.74 ± 0.35% and the “Relative organ weight, lung” value [5, 12] was 0.72 ± 0.19%. For the same compound, the “Relative organ weight, right kidney” value [5, 12] was 0.98 ± 0.17%, the “Relative organ weight, spleen” value [5, 12] was 0.79 ± 0.14% and the “Toxicity to nude mice (overall)” value [5] was “no obvious toxicity”. For the same compound, the “LC3B-II and P62 expression in tumors compared to control” value [6] was “increased of LC3B-Ⅱ and decreased P62 expression”, the “Effect on colony formation” value (ECa109 cells [7]; ECa109, SFN 5 and 10 μmol/L, 7 days, Fig. 1C) was “significantly inhibited the colony formation” and the “Effect on colony formation” value (EC9706 cells [8]; EC9706, SFN 5 and 10 μmol/L, 7 days, Fig. 1C) was “significantly inhibited the colony formation”. For the same compound, the “TUNEL positive cells in tumor tissue compared with control” value (ECa109 xenografts) was “large number of TUNEL positive cells”, the “Expression of LC3B-II and P62” value ([9]; SFN 10 μmol/L, 0-24 h, Fig. 3A) was “increased LC3B-II and decreased P62” and the “Expression of ATG3, ATG5 and ATG7” value ([9]; SFN 10 μmol/L, 0-24 h, Fig. 4A) was “no changes”. For the same compound, the “Fluorescent puncta (yellow = autophagosomes, red = autolysosomes)” value [1] was “many yellow puncta and red puncta”.

For `COC(=O)C[C@H](NC(=O)[C@H](C)NC(=O)[C@@H](NC(=O)OCc1ccccc1)C(C)C)C(=O)CF` [Z-VAD-FMK, reference compound] (Cbz-Val-Ala-Asp(OMe)-CH2F), the “Effect on cell proliferation (CCK-8)” value (EC9706 cells [3]; EC9706, Z-VAD-FMK 20 μmol/L alone, 48 h, Fig. 2C) was “no obvious effects on cell proliferation” and the “Effect on cell proliferation (CCK-8)” value (ECa109 cells [4]; ECa109, Z-VAD-FMK 20 μmol/L alone, 48 h, Fig. 2C) was “no obvious effects on cell proliferation”.

In the case of `CCN(CC)CCCC(C)Nc1ccnc2cc(Cl)ccc12` (stereo not shown) [CQ, chloroquine, reference compound], the “Effect of CQ on SFN-induced NRF2 in nucleus” value (NRF2, HO-1; CQ 20 μmol/L combined with SFN 10 μmol/L, 48 h, Fig. 5F) is reported as “markedly inhibited the activation of SFN to NRF2”, the HCT ([5]; SFN 5 mg/kg, CQ 60 mg/kg i.p.) is reported as 43.05 ± 1.75% and the HGB ([5]; SFN 5 mg/kg, CQ 60 mg/kg i.p.) is reported as 140.67 ± 6.31 g/L. For the same compound, the MCH ([5]; SFN 5 mg/kg, CQ 60 mg/kg i.p.) was 15.28 ± 0.28 pg, the MCHC ([5]; SFN 5 mg/kg, CQ 60 mg/kg i.p.) was 326.67 ± 4.50 g/L and the MCV ([5]; SFN 5 mg/kg, CQ 60 mg/kg i.p.) was 50.10 ± 0.78 fL. For the same compound, the MPV ([5]; SFN 5 mg/kg, CQ 60 mg/kg i.p.) was 6.52 ± 0.13 fL, the PLT ([5]; SFN 5 mg/kg, CQ 60 mg/kg i.p.) was 941.00 ± 45.99 × 10^9/L and the RBC ([5]; SFN 5 mg/kg, CQ 60 mg/kg i.p.) was 8.60 ± 0.38 × 10^12/L. The RDW ([5]; SFN 5 mg/kg, CQ 60 mg/kg i.p.) was 16.38 ± 0.08%, the WBC ([5]; SFN 5 mg/kg, CQ 60 mg/kg i.p.) was 4.71 ± 0.99 × 10^9/L and the “Toxicity to nude mice (overall)” value [5] was “no obvious toxicity”. For the same compound, the “Effect on cell apoptosis” value (ECa109 cells [10]) was “no obvious effects on cell apoptosis”, the “Effect on cell apoptosis” value (EC9706 cells [11]) was “no obvious effects on cell apoptosis” and the “Expression of LC3B-II and P62” value ([9]; CQ 20 μmol/L alone, Fig. 3C) was “promoted expression LC3B-II and P62”.

In the case of `Cc1ccccc1C(=O)N1CCc2cc(-c3nc(NC(=O)Cc4ccc5c(c4)OCO5)sc3C)ccc21` [ML385, reference compound], the “Effect on cell viability (CCK-8)” value (EC9706 cells [3]; EC9706, ML385 0-200 μmol/L, 48 and 72 h, Fig. 4E) is reported as “significantly inhibited cell viability”, the “Effect on cell viability (CCK-8)” value (ECa109 cells [4]; ECa109, ML385 0-200 μmol/L, 48 and 72 h, Fig. 4E) is reported as “significantly inhibited cell viability” and the “Expression of NRF2 and HO-1” value (NRF2, HO-1; ML385 5-30 μmol/L, Fig. 4C) is reported as “decreased expression of NRF2 and HO-1 in a dose-dependent manner”. For the same compound, the “Effect on colony formation” value (ECa109 cells [7]; ECa109, ML385, 7 days, Fig. 4F) was “significantly inhibited cell viability and colony formation”, the “Effect on colony formation” value (EC9706 cells [8]; EC9706, ML385, 7 days, Fig. 4F) was “significantly inhibited cell viability and colony formation” and the “Expression of LC3B-II and P62” value ([9]; ML385 20 μmol/L alone, Fig. 4D) was “inhibited LC3B-II and promoted P62 expression”.
